Reference: ChEMBL document CHEMBL1955811, “Inhibition of colony-stimulating-factor-1 signaling in vivo with the orally bioavailable cFMS kinase inhibitor GW2580” (Proc Natl Acad Sci U S A, 2005)
Active and inactive are the calls of the source. The rule behind the calls is not given here.

Key:
[1] = system: Osteoclast; test: Inhibition of human osteoclast degradation of bone assessed as bone slice resorbed at 1 uM after 3 days by immunocytochemistry (reference value: 26.6 +/- 4.7 %); assay type: functional; settings: 72 h
[2] = system: HUVEC; test: Growth inhibition of bFGF-stimulated HUVEC after 3 days by spectrophotometry; assay type: cell-based; settings: Homo sapiens, 72 h
Method in brief: (§1)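 Cells cultured so that added serum or growth factor gave linear growth. Compound tested as a 10- to 12-point dose-response with a top concentration of 20 μM.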

[3] = system: A549; test: Growth inhibition of serum-stimulated human A549 cells after 3 days by spectrophotometry; assay type: functional, cell-based; settings: A549, 72 h; method in brief: as §1
[4] = molecular target: Proto-oncogene tyrosine-protein kinase LCK (Mus musculus, UniProt P06240); test: Inhibition of mouse LCK
Sequence of Proto-oncogene tyrosine-protein kinase LCK (P06240 whole entry): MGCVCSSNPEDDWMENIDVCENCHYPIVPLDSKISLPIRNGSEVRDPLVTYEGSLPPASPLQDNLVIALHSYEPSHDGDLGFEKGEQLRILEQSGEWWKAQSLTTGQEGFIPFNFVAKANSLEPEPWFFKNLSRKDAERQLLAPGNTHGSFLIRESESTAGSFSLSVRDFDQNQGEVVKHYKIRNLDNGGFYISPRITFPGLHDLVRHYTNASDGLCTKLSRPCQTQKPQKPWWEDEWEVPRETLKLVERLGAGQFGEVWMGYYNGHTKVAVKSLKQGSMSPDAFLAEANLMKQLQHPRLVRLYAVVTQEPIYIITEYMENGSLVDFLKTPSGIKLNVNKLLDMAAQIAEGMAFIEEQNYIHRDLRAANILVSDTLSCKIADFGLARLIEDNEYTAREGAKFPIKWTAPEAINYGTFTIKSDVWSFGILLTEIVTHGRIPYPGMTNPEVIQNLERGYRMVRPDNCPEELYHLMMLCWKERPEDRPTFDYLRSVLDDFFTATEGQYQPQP

[5] = system: Mus musculus; test: Inhibition of LPS-stimulated TNF production in mouse at 40 mg/kg, po administered 4.5 hr before LPS challenge measured […] after LPS challenge; assay type: functional
[6] = system: Monocyte; test: Growth inhibition of CSF-1-stimulated freshly isolated human monocytes after 3 days by spectrophotometry; assay type: functional, cell-based; settings: 120 h, in the assay text read “after 5 days” for “after 3 days”; method in brief: as §1
[7] = (§2) Cmax in mouse at 80 mg/kg, po; assay type: ADME, organism-based; set-up: dose 80 mg/kg, route oral; settings: in vivo
Method in brief: (§3)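 Female mice given single oral doses (20 or 80 mg/kg) in 0.5% HPMC/0.1% Tween 80. Three mice killed with CO2 per time point; plasma extracted with isopropyl alcohol/acetonitrile, then vortexed, sonicated and centrifuged. Quantified by LC/MS (APCI positive mode, multiple-reaction monitoring) against a standard curve prepared in plasma.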

[8] = system: Mus musculus; test: Toxicity in mouse M-NFS-60 cells allografted CD-1 nude mouse assessed as effect on body weight at 20 to 80 mg/kg, po BID starting 1 hr before challenge for 4 days; assay type: organism-based; set-up: dose 20-80 mg/kg, route oral; settings: in vivo
Method in brief: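 Female CD-1 nude mice (22-26 g) received 1 × 10^7 M-NFS-60 cells in PBS i.p. Oral dosing b.i.d. in 0.5% HPMC/0.1% Tween 80 began 1 h before cell injection. Body weight was taken at kill on day 4.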

[9] = as §2; assay type: ADME, organism-based; set-up: dose 80 mg/kg, route oral; settings: in vivo; method in brief: as §3; remark: listed apart in the source
[10] = Growth inhibition of serum-stimulated human MDA231 cells after 3 days by spectrophotometry; assay type: functional, cell-based; settings: MDA-MB-231, 72 h; method in brief: as §1
[11] = system: Mus musculus; test: Inhibition of LPS-stimulated IL-6 production in mouse at 40 mg/kg, po administered 0.5 hr before LPS challenge measured […] after LPS challenge; assay type: functional
[12] = molecular target: T1, Protein kinase C zeta type (Homo sapiens, UniProt Q05513); test: Inhibition of human His-tagged PKCz using biotin-(amino hexanoic acid)-FKLKRKGSFKKFA-CONH2 as substrate after 40 mins by scintillation proximity assay
T1 sequence (Q05513 whole entry): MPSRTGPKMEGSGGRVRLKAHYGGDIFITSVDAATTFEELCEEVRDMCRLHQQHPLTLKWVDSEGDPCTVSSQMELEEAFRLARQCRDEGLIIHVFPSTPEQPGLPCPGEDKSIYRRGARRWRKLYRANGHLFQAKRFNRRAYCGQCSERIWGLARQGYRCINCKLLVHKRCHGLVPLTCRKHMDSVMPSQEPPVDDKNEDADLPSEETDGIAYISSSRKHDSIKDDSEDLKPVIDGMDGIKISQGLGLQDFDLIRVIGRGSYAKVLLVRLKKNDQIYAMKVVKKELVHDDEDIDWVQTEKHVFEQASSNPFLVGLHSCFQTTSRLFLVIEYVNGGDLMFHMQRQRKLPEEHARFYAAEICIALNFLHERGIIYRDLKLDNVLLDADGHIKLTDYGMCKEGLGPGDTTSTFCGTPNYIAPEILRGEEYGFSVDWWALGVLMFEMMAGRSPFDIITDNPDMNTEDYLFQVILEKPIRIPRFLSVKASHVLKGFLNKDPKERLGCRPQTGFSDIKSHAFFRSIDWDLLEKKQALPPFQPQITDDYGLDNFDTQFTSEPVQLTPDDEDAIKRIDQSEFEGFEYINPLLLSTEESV
Method in brief: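 Catalytic domains of the human kinases were expressed, isolated and assayed with ATP and the appropriate substrate. Compound was tested as a 10- to 12-point dose-response up to a maximal 20 μM.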

[13] = system: Mus musculus; test: Inhibition of LPS-stimulated IL-6 production in mouse at 40 mg/kg, po administered 4.5 hr before LPS challenge measured […] after LPS challenge; assay type: functional
[14] = system: Osteoclast; test: Inhibition of human osteoclast attachment to plastic surface assessed cells per cm2 of plastic at 10 uM after 3 days by immunocytochemistry (reference value: 9723 +/- 1380 cells/cm2 of plastic); assay type: functional
Method in brief: (§4)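 Human PBMCs from a healthy volunteer (5 × 10^5 cells in MEM/10% FCS) were seeded on plastic coverslips with RANKL and CSF-1 (30 ng/ml each) for 10 days, with medium changed every 3 days. Compound was added on day 10 (0.1% DMSO final). On day 13, total cells on the coverslips were counted by immunocytochemistry. Data are mean ± SEM.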

[15] = system: PBMC; test: Effect on LPS-induced PGE2 production in human PBMC at 0.03906 to 20 uM preincubated for 30 mins before LPS stimulation measured after 20 hrs by ELISA; assay type: functional, cell-based
[16] = system: Osteoclast; test: Inhibition of human osteoclast attachment to plastic surface assessed cells per cm2 of plastic at 1 uM after 3 days by immunocytochemistry (reference value: 9723 +/- 1380 cells/cm2 of plastic); assay type: functional; method in brief: as §4
[17] = organism: Rattus norvegicus; test: Inhibition of PTH-induced Wistar rat fetal long bone degradation assessed as labeled 45Ca release in to media at 1 to 10 uM after 48 hrs by liquid scintillation spectrometry; assay type: functional
Method in brief: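 Fetal rat long bones preloaded with 45CaCl2 and incubated for 24 h. PTH and compound then added; release of labelled calcium into the medium measured 48 h later.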

[18] = system: Monocyte; test: Inhibition of GMCSF-stimulated growth of freshly isolated human monocytes at 1 uM preincubated for 30 mins before inducer addition measured after 5 days by WST-1 method; assay type: functional; settings: read-out: GI
[19] = system: NFS-60; test: Antitumor activity in mouse M-NFS-60 cells allografted in CD-1 nude mouse assessed as inhibition of tumor cell growth in peritoneal cavity at 80 mg/kg, po BID starting 1 hr before challenge for 4 days measured after 4 days; assay type: functional, organism-based; set-up: dose 80 mg/kg
Method in brief: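 CD-1 nude female mice (22-26 g); 1 × 10^7 M-NFS-60 cells in PBS injected i.p. Oral dosing b.i.d. at 20 and 80 mg/kg as a suspension in 0.5% hydroxypropylmethylcellulose/0.1% Tween 80 (0.2 ml per mouse), starting 1 h before cell injection. Peritoneal cells recovered by cold PBS-heparin lavage on day 4 and counted by hemocytometer after crystal violet dilution. Mean ± SEM; Dunnett's test.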

[20] = system: Peritoneal macrophage cell; test: Effect on LPS-induced IL-6 production in mouse intraperitoneal macrophages pretreated with CSF-1 at 0.03906 to 20 uM compound incubated for 30 mins before LPS stimulation measured after 20 hrs by ELISA; assay type: functional, cell-based
[21] = system: Macrophage; test: Effect on LPS-induced TNF production in CSF-1-stimulated human macrophages at 0.03906 to 20 uM preincubated for 30 mins before LPS stimulation measured after 20 hrs by ELISA; assay type: functional, cell-based
[22] = Cmax in mouse at 20 mg/kg, po; assay type: ADME, organism-based; set-up: dose 20 mg/kg, route oral; settings: in vivo; method in brief: as §3

IC50 [3]: > 30 µM
IC50 [4]: > 10 µM
Cmax [7]: 5600 nM
Cmax [9]: 400 nM
IC50 [12]: > 24 µM
Cmax [22]: 1400 nM
Structure (SMILES): COc1ccc(COc2ccc(Cc3cnc(N)nc3N)cc2OC)cc1 [GW632580X]
bone resorption (%) at 1 µM [1]: 3.3%
IC50 [2]: > 10 µM
inhibition in vivo at 40 mg/kg [5]: 42%
IC50 [6]: 0.47 µM
Activity [8]: Non-toxic
IC50 [10]: > 30 µM
inhibition in vivo at 40 mg/kg [11]: 20%
inhibition in vivo at 40 mg/kg [13]: -28%
Activity [14]: 2728 /cm2
Activity [15]: inactive
Activity [16]: 2984 /cm2
inhibition [17]: Active
inhibition of growth at 1 µM [18]: 80%
growth inhibition (GI) [19]: Active
Activity [20]: inactive
Activity [21]: inactive
